Results pooled from the literature.
Lines come from different studies, so protocols differ.
Target: Homeodomain-interacting protein kinase 4 (HIPK4, Homo sapiens, UniProt Q8NE63)
Residues used in one study (Q8NE63 1-616): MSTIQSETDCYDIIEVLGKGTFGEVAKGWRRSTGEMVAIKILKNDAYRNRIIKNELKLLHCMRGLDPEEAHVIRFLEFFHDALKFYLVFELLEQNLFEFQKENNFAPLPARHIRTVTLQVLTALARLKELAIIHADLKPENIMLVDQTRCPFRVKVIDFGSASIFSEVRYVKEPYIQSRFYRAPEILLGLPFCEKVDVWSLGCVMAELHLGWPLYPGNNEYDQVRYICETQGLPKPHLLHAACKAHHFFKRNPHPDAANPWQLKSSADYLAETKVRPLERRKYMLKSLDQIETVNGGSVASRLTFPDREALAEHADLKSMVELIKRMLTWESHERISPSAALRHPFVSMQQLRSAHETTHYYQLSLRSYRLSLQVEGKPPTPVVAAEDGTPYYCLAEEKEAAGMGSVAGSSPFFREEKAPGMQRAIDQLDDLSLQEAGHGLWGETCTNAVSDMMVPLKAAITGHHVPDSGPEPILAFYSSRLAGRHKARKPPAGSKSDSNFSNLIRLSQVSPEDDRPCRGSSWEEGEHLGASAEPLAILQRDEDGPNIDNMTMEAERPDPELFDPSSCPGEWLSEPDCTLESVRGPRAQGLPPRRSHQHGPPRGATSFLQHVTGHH

SMILES	observed	method	concentration	remaining binding
O=C(c1ccc(Nc2nccc(-c3cc4ccccc4s3)n2)cc1)N1CCC(N2CCCC2)CC1	binding	competition with immobilised ligand	1 µM	4.1%
Cc1c[nH]c2nccc(Oc3c(F)cc(Nc4cc(Cl)nc(N)n4)cc3F)c12	cell-free assay	competition with immobilised ligand	0.1 µM	100%
CCN1CCN(Cc2ccc(C(=O)Nc3ccc(C)c(Oc4ccc5c(c4)CC(=O)N5)c3)cc2C(F)(F)F)CC1	binding	competition with immobilised ligand	1 µM	100%
CN(c1ccnc(CNc2nc(Nc3ccc4c(c3)CC(=O)N4)ncc2C(F)(F)F)n1)S(C)(=O)=O	cell-free assay	competition with immobilised ligand	1 µM	35%
COc1cnc(Nc2cccc(S(N)(=O)=O)c2)nc1N1CCN(c2ccccc2)CC1	binding	competition with immobilised ligand	1 µM	99%
O=c1nc(-c2ccccn2)sc2ccccc12	binding	competition with immobilised ligand	1 µM	85%
O=C(Nc1c[nH]nc1C(=O)NC1CCNCC1)c1cc(F)cc(F)c1	binding	competition with immobilised ligand	1 µM	59%
CN(C(=O)c1ccccc1)c1cc(N(C)c2ccc3c(c2)CCc2ccc(C(=O)NCCN4CCOCC4)cc2C3=O)ccc1F	cell-free assay	competition with immobilised ligand	1 µM	100%
CN(CCCC(F)(F)F)c1nccc(-c2cnn3ncccc23)n1	binding	–	1 µM	95%
COc1cnc(Nc2cccc(S(N)(=O)=O)c2)nc1N1CCN(c2ccccc2)C(=O)C1	binding	competition with immobilised ligand	1 µM	91%
O=C(c1ccc(Nc2ncc(Cl)c(-c3ccc(Cl)s3)n2)cc1)N1CCC(N2CCCC2)CC1	binding	competition with immobilised ligand	1 µM	3.6%
Nc1ncc2c(n1)-c1c([nH]c3ccc(C#CC4CC4)cc13)CCCC2	binding	competition with immobilised ligand	1 µM	95%
CN(C)c1nccc(-c2cnn3ncccc23)n1	binding	–	1 µM	75%
c1cncc(-c2cccc(Nc3nccc(NC4CCCCC4)n3)c2)c1	binding	competition with immobilised ligand	10 µM	22%
N[C@H]1CCN(c2nccc(-c3cnn4ncccc34)n2)C1	binding	–	1 µM	33%
Nc1c(C(=O)NCc2ccc(C(=O)NCCCC3CCCCC3)cc2)cnn1-c1ccccc1	cell-free assay	competition with immobilised ligand	0.1 µM	100%
C[C@H]1CCN(c2nccc(-c3cnn4ncccc34)n2)C1	binding	–	1 µM	80%
C[C@H](c1ccnc(Nc2nc3ccc(-c4cc(N(C)C)ncn4)cc3[nH]2)c1)N1CCN(C(=O)CC(F)(F)F)CC1	cell-free assay	competition with immobilised ligand	0.1 µM	100%
F[C@@H]1CCN(c2nccc(-c3cnn4ncccc34)n2)C1	binding	–	1 µM	90%
O=C(c1ccc(Nc2ncc(Cl)c(-c3cc4ccccc4s3)n2)cc1)N1CCC(N2CCCC2)CC1	binding	competition with immobilised ligand	1 µM	2.5%
CN(C)c1ncc(F)c(-c2cnn3ncccc23)n1	binding	–	1 µM	100%
C=CC(=O)N1CCC(C(=O)NCC(=O)N2CCN(c3nc(-c4cnc(N)nc4C(F)F)nc(N4CCOCC4)n3)CC2)CC1	binding	competition with immobilised ligand	1 µM	100%
